ChEMBL document CHEMBL1159066 (J Med Chem, 2010)
Calls of active or inactive are those of the source. The calls are words filed in the database; no cut-off is given here.

What was measured:
[1] = system: Caenorhabditis elegans; test: Protection against mutant PABPN1-induced toxicity in transgenic Caenorhabditis elegans coexpressing nuclear GFP and PABPN1-A13 assessed as inhibition of nuclear collapse; format: functional, organism-based
In short: (§1)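 Synchronized L1 transgenic worms incubated with drug in OP-50.1 liquid culture; nuclear GFP signals counted at young adulthood under 10x fluorescence microscopy. Percent rescue = ((test − control)/control) × 100, negative values indicating enhanced toxicity. At least 100 worms scored per dose, three independent assays; two-tailed Student's t-test unless stated otherwise.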

[2] = system: Caenorhabditis elegans; test: Protection against mutant PABPN1-induced toxicity in transgenic Caenorhabditis elegans coexpressing nuclear GFP and PABPN1-A13 assessed as inhibition of deffective worm motility at 33.3 uM; format: functional, organism-based
In short: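 Drug-treated transgenic worms as day 3-5 adults placed on thin OP-50.1 lawn on NGM plates; body bends (complete sinusoids) counted immediately over 20 s. 60-100 worms per dose, three independent assays; mean ± SEM compared with untreated animals.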

[3] = molecular target: T1, NAD-dependent protein deacetylase sirtuin-2 (Homo sapiens, UniProt Q8IXJ6); test: Inhibition of human recombinant SIRT2 by Flour de Lys assay
T1 sequence (Q8IXJ6 whole entry): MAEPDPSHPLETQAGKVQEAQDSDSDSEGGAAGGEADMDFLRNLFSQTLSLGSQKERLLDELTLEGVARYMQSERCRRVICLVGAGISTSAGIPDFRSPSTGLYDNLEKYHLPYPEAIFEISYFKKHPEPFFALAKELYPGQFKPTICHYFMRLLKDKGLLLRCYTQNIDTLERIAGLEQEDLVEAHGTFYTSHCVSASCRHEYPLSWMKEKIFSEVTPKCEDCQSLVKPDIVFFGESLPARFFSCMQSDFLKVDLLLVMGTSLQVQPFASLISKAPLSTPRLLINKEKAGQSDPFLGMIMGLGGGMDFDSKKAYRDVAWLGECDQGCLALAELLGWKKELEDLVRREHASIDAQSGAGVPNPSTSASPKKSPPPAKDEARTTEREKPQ

[4] = system: Caenorhabditis elegans; test: Effect on nuclear integrity in transgenic Caenorhabditis elegans coexpressing nuclear GFP and normal PABPN1-A10; format: functional, organism-based
In short: (§2)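 Synchronized L1 worms were kept in OP-50.1 liquid culture with the drug. Nuclear GFP signals were counted at young adulthood under a ×10 fluorescence microscope. Percent rescue = ((test − control)/control) × 100, where a negative value means enhanced toxicity. At least 100 worms were scored per dose, in three independent assays. Comparison was by two-tailed Student's t-test.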

[5] = molecular target: T2, NAD-dependent protein deacetylase sirtuin-1 (Homo sapiens, UniProt Q96EB6); test: Inhibition of human recombinant SIRT1 by Flour de Lys assay
T2 sequence (Q96EB6 whole entry): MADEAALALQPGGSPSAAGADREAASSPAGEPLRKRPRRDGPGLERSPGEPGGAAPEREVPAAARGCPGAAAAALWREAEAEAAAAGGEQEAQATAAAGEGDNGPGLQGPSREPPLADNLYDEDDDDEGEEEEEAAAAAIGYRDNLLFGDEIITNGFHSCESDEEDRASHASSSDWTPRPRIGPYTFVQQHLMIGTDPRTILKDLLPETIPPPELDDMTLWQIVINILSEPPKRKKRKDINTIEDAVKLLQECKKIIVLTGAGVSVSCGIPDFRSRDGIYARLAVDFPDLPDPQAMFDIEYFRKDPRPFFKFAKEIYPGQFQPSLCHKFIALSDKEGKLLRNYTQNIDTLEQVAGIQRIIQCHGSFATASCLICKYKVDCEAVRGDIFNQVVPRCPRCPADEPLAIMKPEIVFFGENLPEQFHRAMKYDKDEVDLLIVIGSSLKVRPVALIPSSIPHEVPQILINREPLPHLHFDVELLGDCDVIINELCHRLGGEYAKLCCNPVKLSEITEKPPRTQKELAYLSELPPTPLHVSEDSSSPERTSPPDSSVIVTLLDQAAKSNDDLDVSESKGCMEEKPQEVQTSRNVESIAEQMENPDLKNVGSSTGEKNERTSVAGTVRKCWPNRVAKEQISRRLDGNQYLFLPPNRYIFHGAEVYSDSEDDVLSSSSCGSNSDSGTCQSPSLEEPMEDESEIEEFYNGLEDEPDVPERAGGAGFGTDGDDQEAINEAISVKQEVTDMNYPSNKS

[6] = system: Caenorhabditis elegans; test: Protection against mutant PABPN1-induced toxicity in transgenic Caenorhabditis elegans coexpressing nuclear GFP and PABPN1-A13 assessed as inhibition of nuclear collapse at 11.1 uM; format: functional, organism-based; in short: as §2
[7] = system: Caenorhabditis elegans; test: Protection against mutant PABPN1-induced toxicity in transgenic Caenorhabditis elegans coexpressing nuclear GFP and PABPN1-A13 assessed as inhibition of deffective worm motility at 11.1 uM; format: functional, organism-based
In short: (§3)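 Worms were drug-treated from the synchronized L1 stage in OP-50.1 liquid culture. Day 3–5 adults were placed on a thin OP-50.1 lawn on NGM plates. Body bends (complete sinusoids) were counted immediately over 20 s. 60–100 worms were scored per dose, in three independent assays. Results are mean ± SEM versus untreated animals, checked by one-way ANOVA.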

[8] = system: Caenorhabditis elegans; test: Protection against mutant PABPN1-induced toxicity in transgenic Caenorhabditis elegans coexpressing nuclear GFP and PABPN1-A13 assessed as nuclear GFP fluorescence level relative to untreated control; format: functional; in short: as §1
[9] = system: Caenorhabditis elegans; test: Protection against mutant PABPN1-induced toxicity in transgenic Caenorhabditis elegans coexpressing nuclear GFP and PABPN1-A13 assessed as inhibition of deffective worm motility; format: functional, organism-based; in short: as §3
[10] = system: Caenorhabditis elegans; test: Protection against mutant PABPN1-induced toxicity in transgenic Caenorhabditis elegans coexpressing nuclear GFP and PABPN1-A13 assessed as inhibition of deffective worm motility at 3.7 uM; format: functional, organism-based; in short: as §3
[11] = system: Caenorhabditis elegans; test: Protection against mutant PABPN1-induced toxicity in transgenic Caenorhabditis elegans coexpressing nuclear GFP and PABPN1-A13 assessed as inhibition of nuclear collapse at 3.7 uM; format: functional, organism-based; in short: as §2
[12] = system: Caenorhabditis elegans; test: Reduction of PABPN1 expression in transgenic Caenorhabditis elegans coexpressing nuclear GFP and PABPN1-A13 by Q-RT-PCR; format: functional, organism-based
[13] = system: Caenorhabditis elegans; test: Effect on nuclear integrity in transgenic Caenorhabditis elegans coexpressing nuclear GFP and normal PABPN1-A10 assessed as nuclear GFP fluorescence level relative to untreated control; format: functional; in short: as §1

Row | SMILES | Activity [1] | IC50 [3] [µM] | Activity [4] | IC50 [5] [µM] | other results
1 | NC(=O)[C@H]1CCCc2c1[nH]c1ccc(Cl)cc21 | Active | – | – | – | Activity [2]: Active
2 | CC(NC(=O)c1cccc(/N=C/c2c(O)ccc3ccccc23)c1)c1ccccc1 (stereo unspecified) | – | 34.5 | – | – | –
3 | CC(NC(=O)c1ccccc1/N=C/c1c(O)ccc2ccccc12)c1ccccc1 (stereo unspecified) | Active | – | inactive | – | –
4 | CC(NC(=O)c1ccc(/N=C/c2c(O)ccc3ccccc23)cc1)c1ccccc1 (stereo unspecified) | Active | 29.9 | inactive | 48.1 | –
5 | CC(CSc1cccc(/N=C/c2c(O)ccc3ccccc23)c1)c1ccccc1 (stereo unspecified) | inactive | 19.2 | – | 40.3 | –
6 | O=c1nc2oc3ccc4ccccc4c3cc-2c(=O)n1-c1ccccc1 | – | – | inactive | – | Activity [6]: Active; Activity [7]: Active
7 | CC(NS(=O)(=O)c1ccc(/N=C/c2c(O)ccc3ccccc23)cc1)c1ccccc1 (stereo unspecified) | – | 22.6 | inactive | 44.1 | Activity [8]: 10%; EC50 [9]: < 1 µM
8 | CC(C(=O)Nc1cccc(/N=C/c2c(O)ccc3ccccc23)c1)c1ccccc1 (stereo unspecified) | Active | – | inactive | – | –
9 | O=c1nc2oc3ccccc3cc-2c(=O)[nH]1 | – | 244 | inactive | 5.3 | Activity [10]: Active; Activity [11]: Active
10 | O=C1CCc2c(ccc3ccccc23)O1 | Active | – | inactive | – | Activity [12]: inactive; Activity [9]: Active
11 | N#C/C(=C\c1ccc(-c2cc(Cl)ccc2Cl)o1)C(=O)Nc1cccc2ncccc12 | Dose-dependent effect | – | – | > 50 | Activity [13]: 10%; Activity [8]: 20%
12 | O=C1Oc2ccc3ccccc3c2CC1C(=O)c1ccccc1Cl (stereo unspecified) | Active | 9.4 | inactive | 89.8 | Activity [12]: inactive; Activity [9]: Active
